The nature of experiment [1]: Cytotoxicity against human PC3 cells assessed as reduction in cell viability after 72 hrs by MTT assay. It counts as functional, cell-based. The conditions noted are these: PC-3, 72 h. The essentials:
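Cells grown in MEM with 10% FBS. About 4×10³ cells per well, seeded and held 24 h at 37 °C in 5% CO₂. Compounds added at the indicated final concentrations for 72 h. MTT then given for 4 h at 37 °C and formazan dissolved in DMSO. Absorbance read at 492 nm with 630 nm as reference.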
On the technique in general: Tetrazolium dyes change colour on reduction, which living cells bring about.

A further experiment concerns A549. The experiment can be described thus: Cytotoxicity against human A549 cells assessed as reduction in cell viability after 72 hrs by MTT assay. The experiment is classed as functional, cell-based. As to conditions: A549, 72 h.
Another experiment relates to MCF7. The experiment can be described thus: Cytotoxicity against human MCF7 cells assessed as reduction in cell viability after 72 hrs by MTT assay. The conditions noted are these: MCF7, 72 h. The experiment is classed as functional, cell-based.
Experiment [2] has as its target Phosphatidylinositol 4,5-bisphosphate 3-kinase catalytic subunit alpha isoform (Homo sapiens, UniProt P42336). The experiment can be described thus: Inhibition of PI3Kalpha (unknown origin) using phosphatidylinositol as substrate incubated for 60 mins by Kinase-Glo luminescent kinase assay. On the technique in general: Kinase-Glo reads ATP consumption through a luciferase reaction.

In experiment [3] the target is Serine/threonine-protein kinase mTOR (Homo sapiens, UniProt P42345). The experiment can be described thus: Inhibition of mTOR (unknown origin) using ULight-4E-BP1 peptide substrate incubated for 1 hr by TR-FRET assay.
Experiment [4] concerns the target Hepatocyte growth factor receptor (Homo sapiens, UniProt P08581).

Molecules are shown by their SMILES. Some results are limits rather than exact numbers.

Chain of Hepatocyte growth factor receptor (P08581 whole entry): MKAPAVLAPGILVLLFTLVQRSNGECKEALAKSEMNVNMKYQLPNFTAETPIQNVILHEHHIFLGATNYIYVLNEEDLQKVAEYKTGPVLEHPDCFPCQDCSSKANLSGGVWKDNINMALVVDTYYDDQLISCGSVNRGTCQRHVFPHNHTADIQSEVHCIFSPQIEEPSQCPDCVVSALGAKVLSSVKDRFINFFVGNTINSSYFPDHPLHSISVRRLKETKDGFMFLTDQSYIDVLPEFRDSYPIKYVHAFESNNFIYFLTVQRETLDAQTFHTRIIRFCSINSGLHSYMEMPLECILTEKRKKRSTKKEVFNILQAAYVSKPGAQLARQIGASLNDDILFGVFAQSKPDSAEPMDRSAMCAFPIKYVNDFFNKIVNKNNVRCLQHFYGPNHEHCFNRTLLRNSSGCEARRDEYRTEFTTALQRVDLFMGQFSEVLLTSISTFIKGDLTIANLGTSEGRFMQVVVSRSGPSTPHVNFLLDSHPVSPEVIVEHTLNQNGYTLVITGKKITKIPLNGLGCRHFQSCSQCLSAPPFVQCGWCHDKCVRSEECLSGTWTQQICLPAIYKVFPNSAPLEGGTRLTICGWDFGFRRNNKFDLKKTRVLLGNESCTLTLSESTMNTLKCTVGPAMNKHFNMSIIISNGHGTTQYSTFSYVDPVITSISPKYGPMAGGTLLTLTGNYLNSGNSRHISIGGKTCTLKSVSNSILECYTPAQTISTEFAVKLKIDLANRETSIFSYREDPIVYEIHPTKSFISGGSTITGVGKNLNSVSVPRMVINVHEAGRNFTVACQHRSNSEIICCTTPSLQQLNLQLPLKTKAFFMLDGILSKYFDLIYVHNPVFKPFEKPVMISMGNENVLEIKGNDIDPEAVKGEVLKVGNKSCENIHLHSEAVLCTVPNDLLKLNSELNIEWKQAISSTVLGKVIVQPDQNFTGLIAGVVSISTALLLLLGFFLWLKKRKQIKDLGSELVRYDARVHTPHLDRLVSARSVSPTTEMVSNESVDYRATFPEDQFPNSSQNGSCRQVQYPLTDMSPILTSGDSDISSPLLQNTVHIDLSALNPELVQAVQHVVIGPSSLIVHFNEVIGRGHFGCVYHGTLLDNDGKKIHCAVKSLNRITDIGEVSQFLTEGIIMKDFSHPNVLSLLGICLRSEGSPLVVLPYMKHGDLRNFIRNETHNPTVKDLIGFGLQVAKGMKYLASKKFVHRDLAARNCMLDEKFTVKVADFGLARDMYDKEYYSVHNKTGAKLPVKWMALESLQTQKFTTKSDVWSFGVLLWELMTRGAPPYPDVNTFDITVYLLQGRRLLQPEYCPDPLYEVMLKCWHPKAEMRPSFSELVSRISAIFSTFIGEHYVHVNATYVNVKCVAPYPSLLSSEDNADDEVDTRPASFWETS
Chain of Phosphatidylinositol 4,5-bisphosphate 3-kinase catalytic subunit alpha isoform (P42336 whole entry, canonical isoform): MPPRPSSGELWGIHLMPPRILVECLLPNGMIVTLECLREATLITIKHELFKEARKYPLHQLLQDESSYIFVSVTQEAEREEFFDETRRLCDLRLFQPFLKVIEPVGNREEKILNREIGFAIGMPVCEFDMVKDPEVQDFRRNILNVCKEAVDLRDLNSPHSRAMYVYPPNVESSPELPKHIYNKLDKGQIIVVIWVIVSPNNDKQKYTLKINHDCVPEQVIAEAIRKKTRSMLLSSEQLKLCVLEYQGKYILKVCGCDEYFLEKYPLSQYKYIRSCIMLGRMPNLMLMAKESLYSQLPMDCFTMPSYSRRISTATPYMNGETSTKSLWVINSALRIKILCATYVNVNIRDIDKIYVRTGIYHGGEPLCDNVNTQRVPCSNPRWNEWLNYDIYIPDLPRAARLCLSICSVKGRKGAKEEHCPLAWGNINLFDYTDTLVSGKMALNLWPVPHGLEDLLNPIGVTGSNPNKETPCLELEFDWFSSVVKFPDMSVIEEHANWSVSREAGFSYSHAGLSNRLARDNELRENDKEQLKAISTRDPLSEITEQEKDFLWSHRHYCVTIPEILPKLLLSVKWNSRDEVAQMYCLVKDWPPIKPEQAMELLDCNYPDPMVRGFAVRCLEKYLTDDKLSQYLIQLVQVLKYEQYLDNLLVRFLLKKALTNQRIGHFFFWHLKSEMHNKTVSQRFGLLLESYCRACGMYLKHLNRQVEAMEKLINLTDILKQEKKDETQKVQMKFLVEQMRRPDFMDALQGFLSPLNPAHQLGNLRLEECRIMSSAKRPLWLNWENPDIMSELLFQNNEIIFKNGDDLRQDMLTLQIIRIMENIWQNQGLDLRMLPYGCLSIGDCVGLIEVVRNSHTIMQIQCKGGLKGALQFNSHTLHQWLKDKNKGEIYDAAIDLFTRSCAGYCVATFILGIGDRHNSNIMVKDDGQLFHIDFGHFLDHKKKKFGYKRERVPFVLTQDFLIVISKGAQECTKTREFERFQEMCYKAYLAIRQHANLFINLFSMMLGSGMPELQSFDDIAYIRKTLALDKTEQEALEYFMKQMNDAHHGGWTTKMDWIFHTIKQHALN

In the case of `O=C(Nc1ccc(-c2nc3c(c(N4CCOCC4)n2)CSCC3)cc1)NS(=O)(=O)c1ccc(Cl)cc1`, the half-inhibitory concentration (IC50) (in experiment [1]; in the experiment with A549; in the experiment on MCF7) was above 50 µM throughout.

Consider `O=C(Nc1ccc(-c2nc3c(c(N4CCOCC4)n2)CS(=O)(=O)CC3)cc1)NS(=O)(=O)c1ccc(Cl)cc1`, for which the concentration for half-maximal inhibition (IC50) (in experiment [1]; with A549; in the experiment with MCF7) was above 50 µM throughout.

As to `O=C(Nc1ccccc1)N1CCN(c2nc3c(c(N4CCOCC4)n2)CSCC3)CC1`, the IC50 (in experiment [1]; in the experiment with A549; in the experiment with MCF7) was above 50 µM each time.

Regarding `O=C(Nc1ccc(-c2nc3c(c(N4CCOCC4)n2)CSCC3)cn1)NS(=O)(=O)c1cccs1`, the IC50 (commonly the concentration needed to halve the response being measured) was above 50 µM in experiment [1], 46.9 µM in the experiment with A549 and above 50 µM with MCF7.

For `O=C(Nc1ccc(Cl)c(C(F)(F)F)c1)N1CCN(c2nc3c(c(N4CCOCC4)n2)CS(=O)(=O)CC3)CC1`, the half-inhibitory concentration (IC50) in experiment [1] is 28.7 µM; in experiment [2], 4.23 µM; in the experiment on A549, 6.13 µM; in the experiment with MCF7, 5.94 µM; in experiment [3], 9.43 µM; in experiment [4] it was above 10 µM.

Take `O=C(Nc1ccc(Br)cc1)N1CCN(c2nc3c(c(N4CCOCC4)n2)CS(=O)(=O)CC3)CC1`: the concentration for half-maximal inhibition (IC50) was above 50 µM in experiment [1], 19 µM in the experiment on A549 and 45.6 µM in the experiment on MCF7.

Consider `O=C(Nc1ccccc1)Nc1ccc(-c2nc3c(c(N4CCOCC4)n2)CSCC3)cn1`, for which the IC50 in experiment [1] was above 50 µM; in the experiment on A549, 1.27 µM; with MCF7, 46.6 µM.

For `O=C(Nc1ccc(F)c(Cl)c1)Nc1ccc(-c2nc3c(c(N4CCOCC4)n2)CSCC3)cn1`, the IC50 in experiment [1] was 20.5 µM; in experiment [2], 0.69 µM; with A549, 6.07 µM; in the experiment on MCF7, 11.5 µM; in experiment [3], 0.86 µM; in experiment [4], above 10 µM.

As to `O=C(Nc1ccc(Br)cc1)N1CCN(c2nc3c(c(N4CCOCC4)n2)CSCC3)CC1`, the concentration for half-maximal inhibition (IC50) in experiment [1] is above 50 µM; in the experiment with A549, 39.9 µM; in the experiment with MCF7, 4.68 µM.

As to `O=C(Nc1ccc(F)c(Cl)c1)Nc1ccc(-c2nc3c(c(N4CCOCC4)n2)CS(=O)(=O)CC3)cn1`, the concentration for half-maximal inhibition (IC50) was 1.41 µM in experiment [1]; 6.72 µM in experiment [2]; 0.52 µM in the experiment on A549; 4.82 µM in the experiment with MCF7; 0.94 µM in experiment [3]; above 10 µM in experiment [4].

Turning to `O=C(Nc1ccc(Cl)c(C(F)(F)F)c1)N1CCN(c2nc3c(c(N4CCOCC4)n2)CSCC3)CC1`, the IC50 is 26.7 µM in experiment [1]; above 10 µM in experiment [2]; 3.83 µM in the experiment with A549; 5.8 µM with MCF7; 6.26 µM in experiment [3]; above 10 µM in experiment [4].

Consider `O=C(Nc1ccc(-c2nc3c(c(N4CCOCC4)n2)CSCC3)cn1)NS(=O)(=O)c1ccc(F)cc1`, for which the concentration for half-maximal inhibition (IC50) was above 50 µM in experiment [1], 36.2 µM with A549 and above 50 µM with MCF7.

In the case of `O=C(Nc1ccc(Cl)c(C(F)(F)F)c1)Nc1ccc(-c2nc3c(c(N4CCOCC4)n2)CS(=O)(=O)CC3)cn1`, the IC50 in experiment [1] is 32.2 µM; with A549, above 50 µM; with MCF7, 4.67 µM.

On to `O=C(Nc1ccc(-c2nc3c(c(N4CCOCC4)n2)CS(=O)(=O)CC3)cc1)NS(=O)(=O)c1ccc(F)cc1`, for which the half-inhibitory concentration (IC50) (in experiment [1]; in the experiment with A549; with MCF7) was above 50 µM each time.

On to `O=C(Nc1ccc(-c2nc3c(c(N4CCOCC4)n2)CS(=O)(=O)CC3)cn1)NS(=O)(=O)c1ccc(Cl)cc1`, for which the IC50 (in experiment [1]; in the experiment on A549; with MCF7) was above 50 µM each time.

Take `O=C(Nc1ccc(-c2nc3c(c(N4CCOCC4)n2)CSCC3)cc1)NS(=O)(=O)c1ccc(F)cc1`: the concentration for half-maximal inhibition (IC50) (in experiment [1]; in the experiment on A549; with MCF7) was above 50 µM throughout.

As for `O=C(Nc1ccc(-c2nc3c(c(N4CCOCC4)n2)CSCC3)cn1)NS(=O)(=O)c1ccc(Cl)cc1`, the IC50 (in experiment [1]; in the experiment with A549; in the experiment on MCF7) was above 50 µM throughout.

On to `O=C(Nc1ccc(-c2nc3c(c(N4CCOCC4)n2)CS(=O)(=O)CC3)cn1)NS(=O)(=O)c1ccc(F)cc1F`, for which the values for the half-maximal inhibitory concentration (IC50) (in experiment [1]; with A549; in the experiment with MCF7) were above 50 µM, 22.7 µM and 19.7 µM, respectively.

For `O=C(Nc1ccccc1)N1CCN(c2nc3c(c(N4CCOCC4)n2)CS(=O)(=O)CC3)CC1`, the IC50 (in experiment [1]; in the experiment with A549; with MCF7) was above 50 µM throughout.

As for `Cc1ccc(S(=O)(=O)NC(=O)Nc2ccc(-c3nc4c(c(N5CCOCC5)n3)CS(=O)(=O)CC4)cn2)cc1`, the IC50 in experiment [1] is above 50 µM; in the experiment with A549, 42.5 µM; in the experiment on MCF7 it was above 50 µM.

For `CS(=O)(=O)N1CCN(Cc2cc3nc(-c4cccc5[nH]ncc45)nc(N4CCOCC4)c3s2)CC1` [PICTILISIB], the half-inhibitory concentration (IC50) in experiment [1] came to 0.8 µM; in the experiment on A549, 1.2 µM.

Turning to `CNC(=O)c1cc(Oc2ccc(NC(=O)Nc3ccc(Cl)c(C(F)(F)F)c3)cc2)ccn1` [SORAFENIB], the IC50 in experiment [1] amounted to 8.08 µM.

The values above are taken from ChEMBL document CHEMBL3792291, “Design, synthesis, biological evaluation and docking studies of novel 2-substituted-4-morpholino-7,8-dihydro-5H-thiopyrano[4,3-d]pyrimidine derivatives as dual PI3Kα/mTOR inhibitors” (Eur J Med Chem, 2016).
